17 compounds from ChEMBL document CHEMBL1124636, “3,4-Dihydro-2H-1-benzopyran-2-carboxylic acids and related compounds as leukotriene antagonists” (J Med Chem, 1989) can be followed below.

Assay [1] relates to Cavia porcellus. Nature of the assay: (§1) Inhibition of leukotriene D4 induced bronchoconstriction in anesthetized guinea pigs after aerosol administration as 1% solution. The class given is functional. A digest of the protocol: (§2)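 Guinea pigs given propranolol 0.1 mg/kg iv 5 min before 5-min ultrasonic nebulizer exposure to aqueous, NaOH-neutralized drug (% w/v) or distilled water, breathing spontaneously. LTD4 50 µg/kg iv 30 s after exposure; tracheal pressure change.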

Assay [2] relates to Cavia porcellus. Nature of the assay: Inhibition of leukotriene D4 induced bronchoconstriction in anesthetized guinea pigs after intravenous administration at a dose of 10 mg/kg. It counts as functional. In outline: (§3)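 Male Hartley guinea pigs, 400–600 g, urethane 2 g/kg ip, jugular cannula, propranolol 0.1 mg/kg iv 5 min before challenge, succinylcholine 1.2 mg/kg iv, ventilated. Vehicle or drug iv 30 s before LTD4 25 µg/kg iv; tracheal pressure change.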

Assay [3] deals with Cysteinyl leukotriene receptor (Cavia porcellus). Nature of the assay: Inhibitory activity to block binding of [3H]leukotriene D4 to Cysteinyl leukotriene D4 receptor sites in homogenized guinea pig lung at 10 uM.
The test system of assay [4] is Cavia porcellus. Nature of the assay: Inhibition of leukotriene D4 induced bronchoconstriction in anesthetized guinea pigs after intravenous administration. The class given is functional. As to conditions: read-out: ID50 (the source's name). A digest of the protocol: as §3
Assay [5] deals with Cysteinyl leukotriene receptor (Cavia porcellus). The assay is described as follows: Inhibitory activity to block binding of [3H]leukotriene D4 to LTD4 receptor sites in homogenized guinea pig lung at 10 uM.
For assay [6], the system named is Cavia porcellus. The description is as §1. It counts as functional, organism-based. In outline:
as §2

As usually defined, the Inhibition is the change of the read-out against control, counted positive when it falls. One may read the inhibition in vivo as the change of the read-out against control, counted positive when it falls. The inhibition is the drop in the measured response relative to a control, in per cent. `CCCc1c(OCCCCOc2cc3c(cc2C(C)=O)CCC(C(=O)O)O3)ccc(C(C)=O)c1O` (configuration not stated): the Inhibition in assay [1] worked out at 37%. In assay [2], this compound displayed an inhibition in vivo at 10 mg/kg of 36%. Further, the inhibition in assay [3] amounted to 26%.

Compound `CCCc1c(OCCCSc2ccc([C@@H](O)[C@H](C)CC(=O)O)cc2)ccc(C(C)=O)c1O` [L-649923] had an inhibition in vivo at 10 mg/kg in assay [2] of 72%. Moreover, the ED50 in assay [4] worked out at 6 mg/kg.

`O=S(=O)(Nc1cccc(OCc2ccc3ccccc3n2)c1)C(F)(F)F` [RITOLUKAST]: the inhibition in vivo at 10 mg/kg in assay [2] worked out at 61%. Moreover, in assay [4], the ED50 stood at 4 mg/kg.

In assay [1], `CCCc1c(OCCCCCOc2cc3c(cc2Cl)CCC(C(=O)O)O3)ccc(C(C)=O)c1O` (configuration not stated) came in with an Inhibition of 0%. Besides, the inhibition in vivo at 10 mg/kg in assay [2] came out at 16%. The compound further had an inhibition in assay [5] of 45%.

Consider `CCCc1c(OCCCS(=O)(=O)c2ccc(C(=O)CCC(=O)O)cc2)ccc(C(C)=O)c1O` [L-648051], for which the IC50 in assay [6] is recorded as 0.7 % conc. In assay [1], this compound displayed an Inhibition of 70%. The compound also showed an inhibition in vivo at 10 mg/kg in assay [2] of 73%. For the same compound, the ED50 in assay [4] came out at 6 mg/kg. In addition, the inhibition in assay [3] amounted to 0%.

The compound `CCCc1c(OCCCCc2nnn[nH]2)ccc(C(C)=O)c1O` [TOMELUKAST] returned an IC50 in assay [6] of 0.4 % conc. In assay [1], the Inhibition was 62%. This compound also registered an inhibition in vivo at 10 mg/kg in assay [2] of 77%. Moreover, in assay [4], the ED50 amounted to 5 mg/kg.

On to `CC(=O)c1ccc(OCCCCCOc2cc3c(cc2C(C)=O)CCC(C(=O)O)O3)cc1O` (configuration not stated), for which the Inhibition in assay [1] is listed as 0%. This compound also showed an inhibition in vivo at 10 mg/kg in assay [2] of 85%. Moreover, the ED50 in assay [4] worked out at 5 mg/kg. In assay [5], this compound gave an inhibition of 0%.

`CCCc1c(OCCCCCOc2cc3c(cc2Br)CCC(C(=O)O)O3)ccc(C(C)=O)c1O` (configuration not stated) displayed an Inhibition in assay [1] of 0%. For the same compound, in assay [2], the inhibition in vivo at 10 mg/kg was 13%. The same compound returned an inhibition in assay [3] of 57%.

`CCCc1c(OCCCCCOc2cc3c(cc2C(=O)CC)CCC(C(=O)O)O3)ccc(C(C)=O)c1O` (configuration not stated): the IC50 in assay [6] was determined as 0.3 % conc. The compound further came in with an Inhibition in assay [1] of 60%. In assay [2], this compound displayed an inhibition in vivo at 10 mg/kg of 7%. This compound registered an inhibition in assay [3] of 52%.

For the compound `CCCc1c(OCCCCCOc2cc3c(cc2C(C)=O)CC(C(=O)O)O3)ccc(C(C)=O)c1O` (configuration not stated), the IC50 in assay [6] is listed as 0.04 % conc. Besides, the Inhibition in assay [1] is 88%. Testing at 10 mg/kg in assay [2] gave an inhibition in vivo of 25%. The inhibition in assay [3] came out at 12%.

As for `CCCc1c(OCCCCCOc2cc3c(cc2C(C)=O)CCC(CCCCC(=O)O)O3)ccc(C(C)=O)c1O` (configuration not stated), 10 mg/kg produced 10% inhibition in vivo in assay [2]. For the same compound, in assay [5], the inhibition turned out to be 47%.

Turning to `CCCc1c(OCCCCCCc2cc3c(cc2C(C)=O)CCC(C(=O)O)O3)ccc(C(C)=O)c1O` (configuration not stated), in assay [6], the IC50 was 0.3 % conc. In assay [1], this compound returned an Inhibition of 65%. This compound returned an inhibition in vivo at 10 mg/kg in assay [2] of 46%. Besides, the inhibition in assay [3] was 20%.

As to `CCCc1c(O)c(C(C)=O)cc(Cl)c1OCCCCCOc1cc2c(cc1C(C)=O)CCC(C(=O)O)O2` (configuration not stated), in assay [1], the Inhibition is reported as 10%. This compound returned an inhibition in vivo at 10 mg/kg in assay [2] of 11%. Moreover, the inhibition in assay [3] turned out to be 47%.

Turning to `CCCc1c(OCc2ccccc2CCOc2cc3c(cc2C(C)=O)CCC(C(=O)O)O3)ccc(C(C)=O)c1O` (configuration not stated), the Inhibition in assay [1] amounted to 12%. The compound further showed an inhibition in vivo at 10 mg/kg in assay [2] of 24%. The compound also came in with an inhibition in assay [3] of 26%.

In assay [1], `CCCc1c(OCCOCCOc2cc3c(cc2C(C)=O)CCC(C(=O)O)O3)ccc(C(C)=O)c1O` (configuration not stated) yielded an Inhibition of 31%. For the same compound, at 10 mg/kg the inhibition in vivo in assay [2] was 50%. The ED50 in assay [4] worked out at 10 mg/kg. In assay [3], this compound displayed an inhibition of 8%.

In assay [1], `CCCc1c(OCCCCCOc2cc3c(cc2[N+](=O)[O-])CCC(C(=O)O)O3)ccc(C(C)=O)c1O` (configuration not stated) came in with an Inhibition of 0%. Testing at 10 mg/kg in assay [2] gave an inhibition in vivo of 18%. Besides, the inhibition in assay [5] was 48%.

Consider `CCCc1c(OCCCCCOc2ccc3c(c2)OC(C(=O)O)CC3)ccc(C(C)=O)c1O` (configuration not stated), for which the IC50 in assay [6] is listed as 1 % conc. In assay [1], this compound showed an Inhibition of 50%. Also, the inhibition in vivo at 10 mg/kg in assay [2] was determined as 0%. In assay [3], this compound returned an inhibition of 11%.
